Test results from ChEMBL document CHEMBL1147762, “A new chemical tool for exploring the physiological function of the PDE2 isozyme” (Bioorg Med Chem Lett, 2006).

Key:
[1] = target: Phosphodiesterase 1 (Homo sapiens, UniProt P54750+Q01064+Q14123); assay: Inhibitory activity against PDE1 by scintillation proximity assay; type: protein assay
In short: (§1)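 Phosphodiesterase inhibition run as a scintillation proximity assay, with enzyme at a concentration in the linear range. Final substrate was 1 µM, below one-third of the enzyme K_M, so that IC50 approximates Ki. Values are means of n experiments with standard deviation.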

[2] = target: Phosphodiesterase 3 (Homo sapiens, UniProt Q14432+Q13370); assay: Inhibitory activity against PDE3 by scintillation proximity assay; type: protein assay; in short: as §1
[3] = target: 3',5'-cyclic-AMP phosphodiesterase 4C (Homo sapiens, UniProt Q08493); assay: Inhibitory activity against PDE4C by scintillation proximity assay
In short: (§2)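 Scintillation proximity assay for phosphodiesterase inhibition. Enzyme is used at a concentration within the linear range, and its KM was measured. Final substrate concentration is 1 µM, below one-third of KM, so IC50 approximates Ki. Results are means of n experiments with standard deviation.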

[4] = target: High affinity cAMP-specific and IBMX-insensitive 3',5'-cyclic phosphodiesterase 8B (Homo sapiens, UniProt O95263); assay: Inhibitory activity against PDE8B by scintillation proximity assay; in short: as §2
[5] = target: High affinity cGMP-specific 3',5'-cyclic phosphodiesterase 9A (Homo sapiens, UniProt O76083); assay: Inhibitory activity against PDE9 by scintillation proximity assay; in short: as §2
[6] = target: Dual 3',5'-cyclic-AMP and -GMP phosphodiesterase 11A (Homo sapiens, UniProt Q9HCR9); assay: Inhibitory activity against PDE11 by scintillation proximity assay
In short: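 Phosphodiesterase inhibition run as a scintillation proximity assay, with enzyme at a concentration in the linear range. Values are means of n experiments with standard deviation.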

[7] = target: Adenosine receptor A3 (Homo sapiens) (UniProt P0DMS8); assay: Percentage binding to adenosine A3 receptor at 10 uM
[8] = target: Adrenergic receptor alpha-1 (Homo sapiens) (UniProt P35348+P25100+P35368); assay: Percentage binding to adrenergic alpha-1 receptor at 10 uM; type: protein assay
[9] = target: Beta-2 adrenergic receptor (Homo sapiens) (UniProt P07550); assay: Percentage binding to adrenergic beta-2 receptor at 10 uM
[10] = target: Delta-type opioid receptor (Homo sapiens) (UniProt P41143); assay: Percentage binding to opioid delta at 10 uM
[11] = target: Mu-type opioid receptor (Homo sapiens) (UniProt P35372); assay: Percentage binding to opioid mu at 10 uM
[12] = target: Platelet-activating factor receptor (Homo sapiens) (UniProt P25105); assay: Percentage binding to PAF at 10 uM
[13] = target: Ribosomal protein S6 kinase (P70S6K) (Homo sapiens) (UniProt Q9UBS0+P23443); assay: Inhibition of p70S6K at 10 uM; type: protein-complex assay
[14] = target: Glycogen synthase kinase-3 beta (Homo sapiens) (UniProt P49841); assay: Inhibition of GSK3-beta at 10 uM
[15] = target: Casein kinase II (Homo sapiens) (UniProt P67870+P68400+P19784); assay: Inhibition of CK2 at 10 uM; type: protein-complex assay
[16] = target: Phosphorylase kinase (Homo sapiens) (UniProt P15735+P46020+P46019+Q93100+Q16816); assay: Inhibition of PHK at 10 uM; type: protein-complex assay
[17] = target: Tyrosine-protein kinase Lck (Homo sapiens) (UniProt P06239); assay: Inhibition of LCK at 10 uM
[18] = target: B1 bradykinin receptor (Homo sapiens) (UniProt P46663); assay: Percentage binding to bradykinin B1 at 10 uM
[19] = target: Glutamate receptor ionotropic AMPA (Homo sapiens) (UniProt P48058+P42263+P42262+P42261); assay: Percentage binding to AMPA at 10 uM; type: protein-complex assay
[20] = target: Glutamate [NMDA] receptor (Homo sapiens) (UniProt Q05586+Q12879+Q13224+O15399+O60391+Q14957+Q8TCU5); assay: Percentage binding to NMDA at 10 uM; type: protein-complex assay
[21] = target: Muscarinic acetylcholine receptor M1 (Homo sapiens) (UniProt P11229); assay: Percentage binding to muscarinic M1 at 10 uM
[22] = target: Muscarinic acetylcholine receptor M2 (Homo sapiens) (UniProt P08172); assay: Percentage binding to muscarinic M2 at 10 uM
[23] = target: Substance-P receptor (Homo sapiens) (UniProt P25103); assay: Percentage binding to neurokinin K1 at 10 uM
[24] = target: Serotonin 3 (5-HT3) receptor (Homo sapiens) (UniProt P46098+A5X5Y0+O95264+Q70Z44+Q8WXA8); assay: Percentage binding to serotonin 5HT3 at 10 uM; type: protein-complex assay
[25] = target: Thyroid hormone receptor (Homo sapiens) (UniProt P10827+P10828); assay: Percentage binding to thyroid hormone receptor at 10 uM; type: protein-complex assay
[26] = target: Vasopressin V2 receptor (Homo sapiens) (UniProt P30518); assay: Percentage binding to vasopressin V2 at 10 uM
[27] = target: Sodium-dependent noradrenaline transporter (Homo sapiens) (UniProt P23975); assay: Activity against norepinephrine uptake at 10 uM
[28] = target: Serine/threonine-protein kinase Sgk1 (Homo sapiens) (UniProt O00141); assay: Inhibition of SGK at 10 uM
[29] = target: Tyrosine-protein kinase CSK (Homo sapiens) (UniProt P41240); assay: Inhibition of CSK at 10 uM
[30] = target: Casein kinase I (Homo sapiens) (UniProt Q9HCP0+P78368+P48730+P49674+P48729); assay: Inhibition of CK1 at 10 uM; type: protein assay
[31] = target: Dual specificity tyrosine-phosphorylation-regulated kinase 1A (Homo sapiens) (UniProt Q13627); assay: Inhibition of DYRK1A at 10 uM
[32] = target: Serine/threonine-protein kinase Nek6 (Homo sapiens) (UniProt Q9HC98); assay: Inhibition of NEK6 at 10 uM
[33] = target: Voltage-dependent L-type calcium channel subunit alpha-1D (Homo sapiens) (UniProt Q01668); assay: Percentage binding to Ca2+ channel D at 10 uM
In short: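 Single-concentration screen within a panel of 54 receptors and ion channels, measuring binding or interaction at each target.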

[34] = target: Voltage-dependent N-type calcium channel subunit alpha-1B (Homo sapiens) (UniProt Q00975); assay: Percentage binding to Ca2+ channel N at 10 uM
[35] = Apical Caco-2 cell membrane permeability; type: ADME, cell-based; conditions: human
[36] = system: P-glycoprotein (human); assay: Basolateral cell permeability in MDCK with MDR transfectant overexpressing human p-glycoprotein; type: ADME, cell-based; conditions: MDCK-MDR1
[37] = Clearance in rat; type: ADME, organism-based; conditions: Sprague-Dawley, in vivo
In short: (§3)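 Sprague–Dawley rats were dosed intravenously at 1 mg/kg in EtOH:PEG 400:H2O (1:4:5) and orally at 30 mg/kg in 0.5% methylcellulose.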

[38] = Volume of distribution in rat; type: ADME, organism-based; conditions: Sprague-Dawley, in vivo, read-out: Vdss
[39] = Half life in rat; type: ADME, organism-based; conditions: Sprague-Dawley, in vivo; in short: as §3
[40] = target: 3-phosphoinositide-dependent protein kinase 1 (Homo sapiens) (UniProt O15530); assay: Inhibition of PDK1 at 10 uM
Sequence of 3-phosphoinositide-dependent protein kinase 1 (Homo sapiens) (O15530 whole entry, looked up): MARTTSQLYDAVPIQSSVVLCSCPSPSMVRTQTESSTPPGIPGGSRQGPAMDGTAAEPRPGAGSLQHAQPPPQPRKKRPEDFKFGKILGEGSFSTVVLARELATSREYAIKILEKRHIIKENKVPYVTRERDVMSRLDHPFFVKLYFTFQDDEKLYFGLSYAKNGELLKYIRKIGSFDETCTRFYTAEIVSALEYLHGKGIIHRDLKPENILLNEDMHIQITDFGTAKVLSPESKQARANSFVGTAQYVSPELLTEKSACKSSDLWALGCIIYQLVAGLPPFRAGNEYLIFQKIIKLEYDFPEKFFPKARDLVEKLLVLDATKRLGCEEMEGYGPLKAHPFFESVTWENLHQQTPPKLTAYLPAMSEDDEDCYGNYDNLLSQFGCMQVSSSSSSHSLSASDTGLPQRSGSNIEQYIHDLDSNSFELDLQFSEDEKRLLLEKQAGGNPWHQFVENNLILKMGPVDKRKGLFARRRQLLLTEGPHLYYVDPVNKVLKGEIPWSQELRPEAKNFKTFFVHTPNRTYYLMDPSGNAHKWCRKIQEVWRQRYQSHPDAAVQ

Sequence of Tyrosine-protein kinase Lck (Homo sapiens) (P06239 2-509 limits assumed): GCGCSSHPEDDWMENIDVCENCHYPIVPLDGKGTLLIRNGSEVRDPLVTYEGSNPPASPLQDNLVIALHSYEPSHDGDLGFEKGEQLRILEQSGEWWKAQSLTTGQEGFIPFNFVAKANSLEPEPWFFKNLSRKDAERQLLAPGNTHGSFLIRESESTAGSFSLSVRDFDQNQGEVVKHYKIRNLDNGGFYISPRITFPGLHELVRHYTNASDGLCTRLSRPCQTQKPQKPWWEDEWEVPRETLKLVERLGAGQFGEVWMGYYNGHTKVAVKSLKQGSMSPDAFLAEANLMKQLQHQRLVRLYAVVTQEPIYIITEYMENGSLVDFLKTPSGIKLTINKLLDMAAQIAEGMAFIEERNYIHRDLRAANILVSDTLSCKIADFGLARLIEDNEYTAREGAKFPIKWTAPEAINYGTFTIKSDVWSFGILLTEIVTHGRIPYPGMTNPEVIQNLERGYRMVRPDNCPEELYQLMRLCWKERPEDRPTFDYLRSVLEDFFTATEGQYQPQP
Sequence of Adenosine receptor A3 (Homo sapiens) (P0DMS8 whole entry): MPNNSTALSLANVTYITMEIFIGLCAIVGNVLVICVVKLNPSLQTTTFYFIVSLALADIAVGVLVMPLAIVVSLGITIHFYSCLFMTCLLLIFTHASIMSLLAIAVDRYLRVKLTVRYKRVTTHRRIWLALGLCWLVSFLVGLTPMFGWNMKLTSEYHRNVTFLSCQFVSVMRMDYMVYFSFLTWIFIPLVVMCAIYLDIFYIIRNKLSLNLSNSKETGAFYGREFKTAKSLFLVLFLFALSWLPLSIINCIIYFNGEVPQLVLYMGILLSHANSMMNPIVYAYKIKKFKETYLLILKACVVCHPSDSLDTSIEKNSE
Sequence of Dual 3',5'-cyclic-AMP and -GMP phosphodiesterase 11A (Q9HCR9 whole entry): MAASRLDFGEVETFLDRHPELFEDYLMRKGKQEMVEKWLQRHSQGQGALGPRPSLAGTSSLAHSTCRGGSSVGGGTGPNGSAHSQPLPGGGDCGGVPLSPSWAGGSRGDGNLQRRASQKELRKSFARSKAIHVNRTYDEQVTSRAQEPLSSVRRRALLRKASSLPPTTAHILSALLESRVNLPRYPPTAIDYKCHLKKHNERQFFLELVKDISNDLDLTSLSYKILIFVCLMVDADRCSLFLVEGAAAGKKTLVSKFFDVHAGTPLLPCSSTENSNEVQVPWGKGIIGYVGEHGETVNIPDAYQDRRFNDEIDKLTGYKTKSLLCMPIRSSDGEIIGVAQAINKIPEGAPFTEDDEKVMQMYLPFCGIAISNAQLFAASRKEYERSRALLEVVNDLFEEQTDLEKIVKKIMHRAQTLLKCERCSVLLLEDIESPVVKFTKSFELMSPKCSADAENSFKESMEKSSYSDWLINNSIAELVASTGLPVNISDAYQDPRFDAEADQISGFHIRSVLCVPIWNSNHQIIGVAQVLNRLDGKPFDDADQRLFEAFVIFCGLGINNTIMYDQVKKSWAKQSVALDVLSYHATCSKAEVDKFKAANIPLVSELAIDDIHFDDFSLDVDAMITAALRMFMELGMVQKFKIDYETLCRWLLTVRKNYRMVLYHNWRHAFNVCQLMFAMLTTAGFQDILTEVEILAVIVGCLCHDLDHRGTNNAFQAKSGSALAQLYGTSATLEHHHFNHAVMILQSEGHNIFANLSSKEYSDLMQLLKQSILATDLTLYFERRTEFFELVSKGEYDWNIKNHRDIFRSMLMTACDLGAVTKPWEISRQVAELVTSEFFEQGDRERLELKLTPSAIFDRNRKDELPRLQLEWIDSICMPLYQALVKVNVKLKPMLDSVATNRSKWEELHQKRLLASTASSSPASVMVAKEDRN
Sequence of Voltage-dependent L-type calcium channel subunit alpha-1D (Homo sapiens) (Q01668 whole entry): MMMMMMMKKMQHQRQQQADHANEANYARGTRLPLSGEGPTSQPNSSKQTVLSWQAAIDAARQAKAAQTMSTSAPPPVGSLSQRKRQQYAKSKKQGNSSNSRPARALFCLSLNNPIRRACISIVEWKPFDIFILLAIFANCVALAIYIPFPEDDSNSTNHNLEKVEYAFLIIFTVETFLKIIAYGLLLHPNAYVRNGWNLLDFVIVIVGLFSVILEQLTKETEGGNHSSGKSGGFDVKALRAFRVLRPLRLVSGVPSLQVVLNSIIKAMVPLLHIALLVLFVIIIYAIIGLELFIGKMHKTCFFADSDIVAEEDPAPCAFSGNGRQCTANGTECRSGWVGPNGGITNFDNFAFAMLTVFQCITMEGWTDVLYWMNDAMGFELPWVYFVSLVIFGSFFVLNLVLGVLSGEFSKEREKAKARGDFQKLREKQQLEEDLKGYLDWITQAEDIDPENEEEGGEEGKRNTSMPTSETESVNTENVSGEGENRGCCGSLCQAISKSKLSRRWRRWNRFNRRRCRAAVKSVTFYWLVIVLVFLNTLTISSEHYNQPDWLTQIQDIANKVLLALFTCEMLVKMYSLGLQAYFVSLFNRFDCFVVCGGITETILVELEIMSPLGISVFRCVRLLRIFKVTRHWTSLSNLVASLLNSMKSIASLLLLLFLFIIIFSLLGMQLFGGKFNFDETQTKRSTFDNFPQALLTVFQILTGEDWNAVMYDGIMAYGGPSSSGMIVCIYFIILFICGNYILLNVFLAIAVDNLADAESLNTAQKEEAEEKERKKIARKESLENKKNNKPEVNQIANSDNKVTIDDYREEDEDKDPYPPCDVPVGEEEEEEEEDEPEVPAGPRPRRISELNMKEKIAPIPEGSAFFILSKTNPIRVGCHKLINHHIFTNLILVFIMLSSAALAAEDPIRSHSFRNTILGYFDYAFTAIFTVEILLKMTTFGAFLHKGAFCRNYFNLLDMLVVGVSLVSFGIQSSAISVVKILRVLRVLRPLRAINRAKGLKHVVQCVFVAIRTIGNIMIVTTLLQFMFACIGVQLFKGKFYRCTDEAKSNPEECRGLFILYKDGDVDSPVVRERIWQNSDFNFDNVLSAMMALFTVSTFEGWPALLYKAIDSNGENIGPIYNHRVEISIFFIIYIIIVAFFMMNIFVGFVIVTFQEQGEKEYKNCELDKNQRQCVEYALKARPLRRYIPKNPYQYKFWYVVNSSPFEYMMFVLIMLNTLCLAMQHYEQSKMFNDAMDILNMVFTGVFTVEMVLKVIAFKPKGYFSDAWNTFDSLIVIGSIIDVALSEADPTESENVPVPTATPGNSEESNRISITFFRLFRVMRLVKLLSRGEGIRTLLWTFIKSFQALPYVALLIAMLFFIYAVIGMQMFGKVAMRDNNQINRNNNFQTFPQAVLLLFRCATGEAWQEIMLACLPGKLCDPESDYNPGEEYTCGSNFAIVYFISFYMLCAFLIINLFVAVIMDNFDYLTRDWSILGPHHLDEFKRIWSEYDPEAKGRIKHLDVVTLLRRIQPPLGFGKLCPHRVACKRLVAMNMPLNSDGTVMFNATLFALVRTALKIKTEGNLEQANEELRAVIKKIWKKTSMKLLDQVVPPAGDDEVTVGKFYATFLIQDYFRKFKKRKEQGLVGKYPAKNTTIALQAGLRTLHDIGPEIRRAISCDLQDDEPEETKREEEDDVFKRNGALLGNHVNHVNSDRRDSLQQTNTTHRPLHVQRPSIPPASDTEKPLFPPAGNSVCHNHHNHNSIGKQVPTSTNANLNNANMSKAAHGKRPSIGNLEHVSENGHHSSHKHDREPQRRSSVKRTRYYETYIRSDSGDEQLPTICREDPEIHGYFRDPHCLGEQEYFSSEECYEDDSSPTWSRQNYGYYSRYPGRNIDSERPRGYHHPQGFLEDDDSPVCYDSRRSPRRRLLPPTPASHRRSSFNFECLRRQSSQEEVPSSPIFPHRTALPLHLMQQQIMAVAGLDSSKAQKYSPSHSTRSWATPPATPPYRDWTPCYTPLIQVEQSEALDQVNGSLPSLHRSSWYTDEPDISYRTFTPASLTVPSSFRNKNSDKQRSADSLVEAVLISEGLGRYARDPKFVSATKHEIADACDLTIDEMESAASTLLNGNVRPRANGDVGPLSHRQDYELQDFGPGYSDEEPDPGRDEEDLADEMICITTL
Sequence of Substance-P receptor (Homo sapiens) (P25103 whole entry): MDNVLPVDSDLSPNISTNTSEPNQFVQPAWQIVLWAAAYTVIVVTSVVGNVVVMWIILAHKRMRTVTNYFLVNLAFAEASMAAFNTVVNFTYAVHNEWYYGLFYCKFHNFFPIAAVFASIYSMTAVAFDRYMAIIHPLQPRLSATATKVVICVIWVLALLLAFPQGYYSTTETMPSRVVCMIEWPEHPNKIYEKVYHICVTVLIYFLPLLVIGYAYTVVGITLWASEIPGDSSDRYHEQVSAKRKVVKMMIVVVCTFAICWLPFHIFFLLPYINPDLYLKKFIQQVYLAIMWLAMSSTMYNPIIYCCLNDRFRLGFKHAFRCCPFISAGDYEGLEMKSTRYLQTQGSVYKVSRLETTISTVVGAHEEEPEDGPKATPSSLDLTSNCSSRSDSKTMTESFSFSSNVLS

- IC50 [1]: > 16 µM
- IC50 [2]: > 16 µM
- IC50 [3]: > 16 µM
- IC50 [4]: > 16 µM
- IC50 [5]: > 16 µM
- IC50 [6]: 11.6 µM
- Activity [7]: 35%
- Activity [8]: 0%
- Activity [9]: 12%
- Activity [10]: 3%
- Activity [11]: 3%
- Activity [12]: 21%
- inhibition [13]: 23%
- inhibition [14]: 16%
- inhibition [15]: 32%
- inhibition [16]: 0%
- inhibition [17]: 5%
- Activity [18]: 0%
- Activity [19]: 20%
- Activity [20]: 7%
- Activity [21]: 9%
- Activity [22]: 0%
- Activity [23]: 0%
- Activity [24]: 0%
- Activity [25]: 0%
- Activity [26]: 13%
- Activity [27]: 12%
- inhibition [28]: 0%
- inhibition [29]: 5%
- inhibition [30]: 10%
- inhibition [31]: 53%
- inhibition [32]: 7%
- Activity [33]: 0%
- Activity [34]: 0%
- Papp [35]: 5 ×10⁻⁶ cm/s
- Papp [36]: 4.6 ×10⁻⁶ cm/s
- clearance [37]: 8.8 mL/min/kg
- Vd [38]: 0.1 L/kg
- half-life [39]: 1.6 h
- inhibition [40]: 0%
SMILES: CN1C(=O)C(C(=O)Nc2nncs2)c2cc3occc3cc21 (stereo not given)
